ChEMBL document CHEMBL3286091, “Novel N-linked aminopiperidine-based gyrase inhibitors with improved hERG and in vivo efficacy against Mycobacterium tuberculosis” (J Med Chem, 2014)
In brackets after ≈: the same amount, converted by molar mass. Activity calls are given as the source filed them. No cut-off for these calls is given here.

Experiments:
[1] = test system: Mycobacterium tuberculosis; assay: Antimycobacterial activity against Mycobacterium tuberculosis infected in aminobenzotriazole-pretreated BALB/c mouse acute tuberculosis model assessed as reduction in bacterial burden at 80 to 160 mg/kg, po bid for 20 days; type: functional, organism-based
How it was run: (§1)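 Aerosol-infected BALB/c mice in BSL3, three per group. Treatment began 3 days (acute) or 4 weeks (chronic) after infection. ABT 100 mg/kg po in water was given 2 h before oral gavage of compound in 5% dextrose (pH 4−5 with acetic acid), 10 mL/kg, twice daily at 8 h intervals. Courses were 20 days (7 days/week) or 8 weeks (6 days/week). Lung homogenates were plated on 7H11 for cfu.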

[2] = test system: Mycobacterium tuberculosis; assay: Antimycobacterial activity against Mycobacterium tuberculosis infected in aminobenzotriazole-pretreated BALB/c mouse chronic tuberculosis model assessed as reduction in log10CFU at 240 mg/kg, po bid for 20 days; type: functional, organism-based; design: dose 240 mg/kg; how it was run: as §1
[3] = Fraction unbound in aminobenzotriazole-pretreated BALB/c mouse plasma infected with Mycobacterium tuberculosis by LC-MS/MS analysis; type: ADME, cell-free
Mus musculus [4] = assay: fT>MIC in BALB/c mouse infected with Mycobacterium tuberculosis at 160 mg/kg, po
How it was run: (§2)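 PK was measured in infected, ABT-pretreated mice during efficacy dosing (oral, 5% dextrose pH 4−5) on day 18 or 19. Saphenous blood was taken at 5, 15 and 30 min and 1, 2, 4 and 6 h. Plasma was precipitated with acetonitrile and analysed by LC−MS/MS. AUC came from noncompartmental analysis; free AUC/MIC and %free T>MIC used the unbound fraction and MIC.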

[5] = test system: Mycobacterium tuberculosis; assay: Antimycobacterial activity against wild-type Mycobacterium tuberculosis H37Rv ATCC 27294 after 16 to 18 days by BACTEC 7H12B microdilution method; type: functional
[6] = molecular target: DNA gyrase subunit A/DNA gyrase subunit B (Mycobacterium tuberculosis (strain ATCC 25618 / H37Rv), UniProt P9WG45+P9WG47); assay: Inhibition of Mycobacterium tuberculosis H37Rv DNA gyrase holoenzyme-mediated supercoiling of pBR322 DNA after 90 mins by agarose gel electrophoresis
Sequence of DNA gyrase subunit A/DNA gyrase subunit B (P9WG45 whole entry): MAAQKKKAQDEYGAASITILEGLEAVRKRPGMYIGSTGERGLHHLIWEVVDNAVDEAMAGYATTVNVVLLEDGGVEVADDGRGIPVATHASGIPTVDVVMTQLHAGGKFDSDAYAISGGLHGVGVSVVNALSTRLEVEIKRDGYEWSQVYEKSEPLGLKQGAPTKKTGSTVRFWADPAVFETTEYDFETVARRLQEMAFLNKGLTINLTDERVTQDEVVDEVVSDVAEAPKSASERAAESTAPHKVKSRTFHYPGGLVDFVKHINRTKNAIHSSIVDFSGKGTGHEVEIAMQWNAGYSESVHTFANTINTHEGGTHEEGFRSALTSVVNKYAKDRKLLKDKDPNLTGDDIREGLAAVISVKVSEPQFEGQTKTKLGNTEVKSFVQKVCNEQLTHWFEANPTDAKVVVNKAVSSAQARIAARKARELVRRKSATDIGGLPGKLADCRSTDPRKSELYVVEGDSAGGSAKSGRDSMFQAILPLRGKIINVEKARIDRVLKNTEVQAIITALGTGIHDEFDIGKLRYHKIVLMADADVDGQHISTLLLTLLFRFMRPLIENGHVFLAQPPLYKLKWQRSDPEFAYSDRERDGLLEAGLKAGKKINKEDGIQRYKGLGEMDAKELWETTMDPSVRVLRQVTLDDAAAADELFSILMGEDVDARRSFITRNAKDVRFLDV
Sequence of DNA gyrase subunit A/DNA gyrase subunit B (P9WG47 whole entry): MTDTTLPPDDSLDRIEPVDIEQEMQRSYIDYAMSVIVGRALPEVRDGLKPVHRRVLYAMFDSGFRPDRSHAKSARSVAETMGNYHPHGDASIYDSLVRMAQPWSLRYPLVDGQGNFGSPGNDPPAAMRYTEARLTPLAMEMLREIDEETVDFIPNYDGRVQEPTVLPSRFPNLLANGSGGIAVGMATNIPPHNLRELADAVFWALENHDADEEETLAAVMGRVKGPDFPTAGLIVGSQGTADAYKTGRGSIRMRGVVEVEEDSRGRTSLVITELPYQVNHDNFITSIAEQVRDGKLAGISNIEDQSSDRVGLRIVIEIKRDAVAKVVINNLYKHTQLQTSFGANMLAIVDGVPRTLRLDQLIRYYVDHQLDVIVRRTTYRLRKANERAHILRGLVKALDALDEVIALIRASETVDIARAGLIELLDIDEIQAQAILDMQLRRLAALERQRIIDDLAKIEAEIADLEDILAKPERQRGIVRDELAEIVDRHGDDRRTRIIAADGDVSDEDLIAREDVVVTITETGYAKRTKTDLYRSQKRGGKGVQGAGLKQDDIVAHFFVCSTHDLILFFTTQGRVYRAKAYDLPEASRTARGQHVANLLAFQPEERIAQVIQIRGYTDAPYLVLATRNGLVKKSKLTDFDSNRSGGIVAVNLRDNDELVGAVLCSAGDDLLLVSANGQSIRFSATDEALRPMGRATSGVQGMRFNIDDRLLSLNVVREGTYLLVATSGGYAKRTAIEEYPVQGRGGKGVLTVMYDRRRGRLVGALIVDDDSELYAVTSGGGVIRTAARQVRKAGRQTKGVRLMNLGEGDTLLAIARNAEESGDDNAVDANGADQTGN

[7] = Octanol-sodium phosphate buffer partition coefficient, log D of the compound at 10 mM at pH 7.4 by shake-flask method; type: physicochemical
[8] = Apparent permeability from apical to basolateral side in human Caco2 cells; type: ADME, cell-based; settings: Caco-2
[9] = Apparent permeability from basolateral to apical side in human Caco2 cells; type: ADME, cell-based; settings: Caco-2
[10] = test system: Mycobacterium tuberculosis; assay: Bactericidal activity against Mycobacterium tuberculosis infected in human THP1 cells at 1 ug/ml for 7 days; type: functional, THP-1
How it was run: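 Adherent THP-1 macrophages infected with Mtb were exposed to compound at 1 μg/mL for 7 days at 37 °C. Kill was expressed as log reduction versus the untreated control.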

[11] = test system: Mycobacterium tuberculosis; assay: Antimycobacterial activity against Mycobacterium tuberculosis infected in aminobenzotriazole-pretreated BALB/c mouse chronic tuberculosis model assessed as reduction in log10CFU at 40 to 80 mg/kg, po bid for 20 days; type: functional; settings: dose mg/kg 40-80; how it was run: as §1
[12] = test system: Mycobacterium tuberculosis; assay: Antimycobacterial activity against Mycobacterium tuberculosis infected in aminobenzotriazole-pretreated BALB/c mouse chronic tuberculosis model assessed as reduction in log10CFU at 40 to 80 mg/kg, po bid for 8 weeks; type: functional, organism-based; how it was run: as §1
[13] = Ratio of fAUC in aminobenzotriazole-pretreated Mycobacterium tuberculosis infected BALB/c mouse at 20 mg/kg, po to MIC for wild-type Mycobacterium tuberculosis H37Rv ATCC 27294; how it was run: as §2
Mus musculus [14] = assay: fT>MIC in BALB/c mouse infected with Mycobacterium tuberculosis at 20 mg/kg, po; how it was run: as §2
[15] = molecular target: T1, DNA gyrase subunit A/DNA gyrase subunit B (Mycobacterium tuberculosis (strain ATCC 25618 / H37Rv)) (UniProt P9WG45+P9WG47); assay: Inhibition of Mycobacterium tuberculosis H37Rv DNA gyrase holoenzyme using pBR322 DNA as substrate assessed as increase in single-strand cleaved plasmid DNA level after 60 mins by cleavable complex assay relative to control
How it was run: (§3)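 Reactions were started with DNA and run 60 min at 37 °C, then stopped with proteinase K/SDS for 1 h at 37 °C. Products were resolved on 0.8% agarose with ethidium for 16 h at 1 V/cm, and nicked, linear and supercoiled forms were quantified.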

[16] = molecular target: Voltage-gated inwardly rectifying potassium channel KCNH2 (Homo sapiens, UniProt Q12809); assay: Inhibition of human ERG by patch clamp electrophysiological analysis
Sequence of Voltage-gated inwardly rectifying potassium channel KCNH2 (Q12809 whole entry): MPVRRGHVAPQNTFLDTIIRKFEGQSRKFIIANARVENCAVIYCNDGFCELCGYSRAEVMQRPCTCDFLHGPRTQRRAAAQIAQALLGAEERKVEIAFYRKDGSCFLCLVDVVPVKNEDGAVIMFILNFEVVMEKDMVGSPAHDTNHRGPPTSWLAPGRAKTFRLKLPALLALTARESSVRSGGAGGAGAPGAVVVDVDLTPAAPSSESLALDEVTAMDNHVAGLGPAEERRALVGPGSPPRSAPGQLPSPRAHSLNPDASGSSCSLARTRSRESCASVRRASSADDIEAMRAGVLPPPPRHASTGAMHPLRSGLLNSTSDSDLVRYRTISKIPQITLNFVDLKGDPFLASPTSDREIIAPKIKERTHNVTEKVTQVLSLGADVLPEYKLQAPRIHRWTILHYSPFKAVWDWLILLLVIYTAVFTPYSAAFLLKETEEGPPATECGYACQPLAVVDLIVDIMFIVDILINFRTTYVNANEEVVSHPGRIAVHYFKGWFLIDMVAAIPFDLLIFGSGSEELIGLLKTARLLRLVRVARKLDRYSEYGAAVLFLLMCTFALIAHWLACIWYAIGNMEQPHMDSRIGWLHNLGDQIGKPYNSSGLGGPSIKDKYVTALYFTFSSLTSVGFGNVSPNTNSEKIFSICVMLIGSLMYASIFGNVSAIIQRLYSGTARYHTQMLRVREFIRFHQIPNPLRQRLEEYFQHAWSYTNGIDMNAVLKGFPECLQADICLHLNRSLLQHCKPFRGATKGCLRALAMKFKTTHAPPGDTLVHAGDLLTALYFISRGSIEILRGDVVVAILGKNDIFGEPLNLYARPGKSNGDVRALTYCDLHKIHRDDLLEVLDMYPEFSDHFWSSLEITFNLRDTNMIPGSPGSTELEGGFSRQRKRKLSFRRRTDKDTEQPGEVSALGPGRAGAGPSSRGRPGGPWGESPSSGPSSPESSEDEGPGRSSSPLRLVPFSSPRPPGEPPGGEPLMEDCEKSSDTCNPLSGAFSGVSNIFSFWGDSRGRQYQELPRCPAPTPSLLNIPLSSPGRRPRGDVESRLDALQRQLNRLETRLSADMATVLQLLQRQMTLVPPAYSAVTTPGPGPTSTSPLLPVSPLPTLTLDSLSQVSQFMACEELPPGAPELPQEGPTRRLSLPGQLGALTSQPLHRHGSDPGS

[17] = Clearance in rat at 40 mg/kg, po and 5 mg/kg, iv by LC-MS/MS analysis; type: ADME, organism-based; settings: in vivo
How it was run: (§4)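 Rats were dosed with the 5% dextrose (pH 4−5) formulation, 5 mg/kg iv and 40 mg/kg po. Plasma was precipitated with acetonitrile and analysed by LC−MS/MS with a carbamazepine internal standard. Parameters were derived by noncompartmental analysis.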

[18] = Oral bioavailability in rat at 40 mg/kg by LC-MS/MS analysis; type: ADME, organism-based; settings: in vivo; how it was run: as §4
[19] = molecular target: T1, DNA gyrase subunit A/DNA gyrase subunit B (Mycobacterium tuberculosis (strain ATCC 25618 / H37Rv)); assay: Inhibition of Mycobacterium tuberculosis H37Rv DNA gyrase holoenzyme using pBR322 DNA as substrate assessed as single stranded nicked DNA level at 0.02 to 11 uM after 60 mins by cleavable complex assay relative to control; design: scale not given: the % may be the effect or the level left; how it was run: as §3
[20] = molecular target: T1, DNA gyrase subunit A/DNA gyrase subunit B (Mycobacterium tuberculosis (strain ATCC 25618 / H37Rv)); assay: Inhibition of Mycobacterium tuberculosis H37Rv DNA gyrase holoenzyme using pBR322 DNA as substrate assessed as intact DNA level at 0.02 to 11 uM after 60 mins by cleavable complex assay relative to control; design: scale not given: the % may be the effect or the level left; how it was run: as §3
[21] = test system: Mycobacterium tuberculosis; assay: Antimycobacterial activity against Mycobacterium tuberculosis infected in aminobenzotriazole-pretreated BALB/c mouse acute tuberculosis model assessed as reduction in log10CFU at 160 mg/kg, po bid for 20 days; type: functional; how it was run: as §1
[22] = Ratio of fAUC in aminobenzotriazole-pretreated Mycobacterium tuberculosis infected BALB/c mouse at 80 mg/kg, po to MIC for wild-type Mycobacterium tuberculosis H37Rv ATCC 27294; how it was run: as §2
Mus musculus [23] = assay: fT>MIC in BALB/c mouse infected with Mycobacterium tuberculosis at 80 mg/kg, po; how it was run: as §2
[24] = test system: Mycobacterium tuberculosis; assay: Bactericidal activity against Mycobacterium tuberculosis H37Rv after 10 days by time kill assay; type: functional, organism-based
How it was run: (§5)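 Time-kill in 7H9 broth with 0.2% glycerol, 0.05% Tween 80 and 10% ADC. Serial 2-fold dilutions were added to ~3 × 10^7 cfu/mL H37Rv at 37 °C. Aliquots were plated on 7H11 at days 0, 3, 7 and 10, and plates were incubated up to 28 days at 37 °C, 5% CO2, humidified. Results are given as log10 cfu per concentration.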

[25] = test system: Mycobacterium tuberculosis; assay: Bactericidal activity against Mycobacterium tuberculosis H37Rv at 0.01 to 2 ug/ml by time kill assay; type: functional, organism-based; settings: TDE = time-dependent effect; how it was run: as §5
[26] = test system: Mycobacterium tuberculosis; assay: Bactericidal activity against Mycobacterium tuberculosis H37Rv assessed as reduction in log10CFU at 0.01 to 2 ug/ml after 10 days by time kill assay; type: functional; how it was run: as §5

SMILES | Activity [1] | fraction unbound [3] | MIC [5] | IC50 [6] | logD at 10000 µM [7] | Papp A→B [8] | Papp B→A [9] | LCK [10] | clearance [17] | bioavailability [18] | other results
COc1cnc2ccc(=O)n(CCN3CC[C@H](NCc4ccc5c(n4)NC(=O)CO5)[C@H](F)C3)c2c1 | Active | 0.48 | 0.06 µg/mL (≈ 0.124 µM) | 170 nM | 0.82 | 3.4 ×10⁻⁶ cm/s | 12.7 ×10⁻⁶ cm/s | 1.3 | – | – | Activity [2]: Active; fT>MIC (Mus musculus [4]): 83%
COc1cnc2ccc(=O)n(CCN3CCC(NCc4cnc(C)c(C#N)c4)CC3)c2c1 | – | 0.23 | 0.06 µg/mL (≈ 0.139 µM) | 140 nM | 1.07 | 10.5 ×10⁻⁶ cm/s | 8.3 ×10⁻⁶ cm/s | – | 32 mL/min/kg | > 100% | log10cfu [11]: 0.5; Activity [12]: Active; fAUC/MIC [13]: 54; fT>MIC (Mus musculus [14]): 58%; inhibition [15]: Dose-dependent effect; IC50 [16]: 50600 nM; Activity [19]: 70%; Activity [20]: 10%
O=C1COc2ccc(CN[C@@H]3CCN(CCn4c(=O)ccc5ncc(F)cc54)C[C@@H]3F)nc2N1 | Active | 0.32 | 0.13 µg/mL (≈ 0.276 µM) | 350 nM | 0.47 | 7.6 ×10⁻⁶ cm/s | 11.2 ×10⁻⁶ cm/s | 1.3 | 87 mL/min/kg | 87% | log10cfu [21]: 1.2; fAUC/MIC [22]: 129; fT>MIC (Mus musculus [23]): 70%; Activity [24]: Dose-dependent effect; Activity [25]: tde; log10cfu [26]: >3
